Compounds with a hit are over-represented: about 4.5% of the library has one in this group of screens.
APP 5'UTR act: activators of APP 5'UTR luciferase reporter, primary screen, SH-SY5Y cells. 1% of 190,000 active. AID 1276, 2008. SH-SY5Y APP 5'UTR luciferase reporter, luminescence; zero percent = DMSO vehicle wells. activation, % at 2 µM;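 active = activation above a set limit, based on mean plus 3 SD of controls, cut at about 140% in these data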
NF-kB neuron act: activators of NF-kB expression in neurons, primary screen, cell-based, HTS; human neuronal cells, NF-kB reporter expression; active compounds read high; fold change at 12.5 µM; 1.6% of 190,000 active; in the data active = fold change above about 3.3
STAT1 act: STAT1 signaling activators, primary screen, cell-based, HTS, luciferase reporter; NIH 3T3 STAT1-luciferase reporter, IFN-gamma, luminescence; 100% = IFN-gamma alone, no compound; activation (% of control), % at 5.5 µM; 2.6% of 200,000 active; AID 932, 2007;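 active = activation above the screen-wide mean activation plus 3 SD, cut at about 130% in these data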
PERK inhibitor: block of dimerizer-induced PERK translation repression, primary screen, PERK inhibitor project, CHO PERK-DD cells, SEAP luminescence, HTS. inhibition, % at 5.6 µM. AID 1416, 2008. 0.17% of 220,000 active. Eukaryotic translation initiation factor 2-alpha kinase 3 (Homo sapiens), Q9NZJ5. CHO PERK-DD fusion, SEAP luminescence translation reporter;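 active = inhibition above the mean inhibition of all tested compounds plus 3 SD, set separately per screening campaign, cut at about 2.9% in these data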;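 note: PERK kinase domain activated by AP20187 dimerizer at 100 nM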
MDM2 E3 inh: MDM2-luciferase reporter signal enhancers, primary screen, MDM2 E3 ligase inhibitor project, cell-based, luminescence, 1536-well; 0.11% of 210,000 active; E3 ubiquitin-protein ligase Mdm2 (Homo sapiens), Q00987; cell-based MDM2 ubiquitination luciferase reporter, 2 h; 0 = plate control, 100 = twice control, blank-subtracted; signal enhancement, % at 5 µM;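 active = signal enhancement of 30% or more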;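 note: luminescence tracks abundance of the self-degrading MDM2-luciferase fusion protein; higher signal means inhibition of MDM2 E3 ligase activity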
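Buffer or medium: Cells held in DMEM | Assay system: Stable mammalian line carrying autodegrading MDM2–luciferase fusion reporter | Quantity: 2000 cells/well | Times: 4 h settle plus 2 h compound, 37 °C | Doses: One concentration, 5 µM, with 0.2% DMSO | Technique: Luminescence with SteadyLite reagent, 15 min at room temperature | Benchmarks: Plate controls and plate blanks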
AHR activator: AHR activators, primary screen, cell-based, luminescence, luciferase reporter, human; Aryl hydrocarbon receptor (Homo sapiens), P35869; AHR-responsive luciferase reporter cells; activation, % at 5 µM; 2.5% of 320,000 active; AID 2796, 2010; in the data active = activation above about 47%
A number is an active result.

Screening O=C(N/N=C/c1cc2c(cc1Cl)OCO2)c1cc(-c2ccccc2)n[nH]1 returned AHR activator inactive.
Screening Cc1ccc(S(=O)(=O)NC(C)C(=O)N2CCOCCOCCOCCOCC2)cc1 (stereo not drawn) returned AHR activator inactive.
For CCc1nc(SCC(=O)NC2CC2)c2c(C)c(C)sc2n1 the results were AHR activator 52.
Screening Cn1cc(SCC(=O)NC2CCCC2)c2ccccc21 returned AHR activator inactive.
`CCOc1cc(Cl)c(NC(=O)c2ccco2)cc1OCC` gave APP 5'UTR act inactive, NF-kB neuron act inactive, STAT1 act inactive, PERK inhibitor inactive, MDM2 E3 inh inactive and AHR activator inactive.
`CCc1cccc(NC(=O)C2CCCN(c3ncnc4c3nc3n4CCCCC3)C2)c1` (stereo not drawn) gave AHR activator inactive.
CCC(c1nnnn1C(C)(C)C)N1CCN(c2cc(Cl)ccc2C)CC1 (stereo not drawn) was read as APP 5'UTR act inactive, NF-kB neuron act inactive, STAT1 act inactive, PERK inhibitor inactive, MDM2 E3 inh inactive and AHR activator inactive.
Screening CN1CCN(/N=C/c2nc(-c3ccc(Cl)cc3)n3ccccc23)CC1 returned APP 5'UTR act inactive, NF-kB neuron act inactive, STAT1 act inactive, PERK inhibitor inactive, MDM2 E3 inh inactive and AHR activator 48.
`O=C(Nc1ccc(-c2nc3cccnc3s2)cc1)c1cccnc1Cl` gave PERK inhibitor inactive, MDM2 E3 inh inactive and AHR activator inactive.
`NCC(c1ccccc1Cl)c1c[nH]c2ccccc12` (stereo not drawn) gave AHR activator 57.1.
`Oc1ccc(C=Nc2ccccc2-c2nc3ccccc3[nH]2)cc1` gave APP 5'UTR act inactive, NF-kB neuron act inactive, STAT1 act inactive, PERK inhibitor inactive, MDM2 E3 inh inactive and AHR activator 73.7.
`CCN(CC)C(C)C(=O)NCC1(c2ccccc2)CCOCC1` (stereo not drawn) gave APP 5'UTR act inactive, NF-kB neuron act inactive, STAT1 act inactive, PERK inhibitor inactive, MDM2 E3 inh inactive and AHR activator inactive.
Screening Cc1cc(C)c(C#N)c(SCC(=O)NC(C)(C)C)n1 returned APP 5'UTR act inactive, NF-kB neuron act inactive, STAT1 act inactive, PERK inhibitor inactive, MDM2 E3 inh inactive and AHR activator inactive.
For Cc1ccc(-c2ocnc2C(=O)Nc2nc(C)cs2)cc1 the results were AHR activator 68.
Screening Fc1ccc(C2Nc3cccc4cccc(c34)N2)cc1 returned AHR activator 50.8.
Screening COc1ccccc1-n1cc(CN2CCN(C3CCCCC3)C(CCO)C2)cn1 (stereo not drawn) returned APP 5'UTR act inactive, NF-kB neuron act inactive, STAT1 act inactive, PERK inhibitor inactive, MDM2 E3 inh inactive and AHR activator inactive.
CCOC(=O)c1oc2ccccc2c1NC(=O)c1cccc(OC)c1 was read as APP 5'UTR act inactive, NF-kB neuron act inactive, STAT1 act inactive, PERK inhibitor inactive, MDM2 E3 inh inactive and AHR activator inactive.
O=c1cc(-c2ccccc2)[nH]c2nc3ccccc3n12 was read as APP 5'UTR act inactive, NF-kB neuron act 4.82, STAT1 act inactive, PERK inhibitor inactive, MDM2 E3 inh inactive and AHR activator inactive.
Screening CC(=O)c1c(C)[nH]c(C(=O)Nc2ccc(C)cc2Br)c1C returned AHR activator 52.5.
CCOC(CNC(=O)CN1C(=O)COc2ccc(S(=O)(=O)N3CC(C)CC(C)C3)cc21)OCC (stereo not drawn) was read as AHR activator inactive.
For CCN(CC(=O)Nc1ccccc1OC)C(=O)CSCc1ccc(C)cc1 the results were AHR activator inactive.
`COc1ccc(C(=O)/C=C/c2cn(CN3CCN(C)CC3)c3ccccc23)cc1` gave APP 5'UTR act inactive, NF-kB neuron act 6.5, STAT1 act inactive, PERK inhibitor inactive, MDM2 E3 inh inactive and AHR activator inactive.
